We go through five molecules from ChEMBL document CHEMBL1126033, “C-terminal modifications of nonpeptide renin inhibitors: improved oral bioavailability via modification of physicochemical properties” (J Med Chem, 1992).

Each structure is given as a SMILES string. pIC50: −log10 of the molar value. Some results are limits rather than exact numbers.

The term bioavailability denotes dose-corrected exposure relative to a reference, in per cent. As a reminder, the logD is lipophilicity at a set pH, counting ionised and neutral species. In general, pIC50 refers to the negative decadic logarithm of the IC50, by convention in mol/L.

System in one data set: not listed separately
Put plainly: Bioavailability in monkey (dose 10 mg/kg i.d.). The conditions noted are these: primates, in vivo. In kind it is ADME, organism-based. Put shortly:
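Male cynomolgus monkeys (3–5 kg) salt-depleted with furosemide 5 mg/kg po on days 7 and 1 plus a low-salt diet. Fasted, pentobarbital anesthesia. Intraduodenal dose of 10 mg/kg as HCl salt solution. Portal and systemic plasma drug levels measured by bioassay. Bioavailability = dose-normalized AUCid/AUCiv ×100 (trapezoidal integration; iv fit biexponential), mean ± SEM.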
Regarding `CCCCNC(=O)[C@@H](C[C@H](O)[C@H](CC1CCCCC1)NC(=O)[C@H](CCCC)O[C@@H](Cc1ccccc1)C(=O)N1CCC(OCOC)CC1)C(C)C`, the bioavailability amounted to 2.5%.

In turn, `CCCC[C@H](O[C@@H](Cc1ccccc1)C(=O)N1CCC(OCOC)CC1)C(=O)N[C@@H](CC1CCCCC1)[C@@H](O)[C@@H](O)CC(C)C` had a bioavailability of 2.5%.

`CCCC[C@H](N[C@@H](Cc1ccccc1)C(=O)N1CCC(OCOC)CC1)C(=O)N[C@@H](CC1CCCCC1)[C@@H](O)[C@@H](O)CC(C)C` had a bioavailability of 2.9%.

System in the next data set: not listed separately
Put plainly: Partition coefficient (logD7.4). The settings on record: octanol/water, pH 7.4.
As to `CCCCNC(=O)[C@@H](C[C@H](O)[C@H](CC1CCCCC1)NC(=O)[C@H](CCCC)O[C@@H](Cc1ccccc1)C(=O)N1CCC(OCOC)CC1)C(C)C`, the logD turned out to be 4.7.

For `CCCC[C@H](O[C@@H](Cc1ccccc1)C(=O)N1CCC(OCOC)CC1)C(=O)N[C@@H](CC1CCCCC1)[C@@H](O)C[C@H](NC(=O)OCCN(C)C)C(C)C`, the logD is above 4.

Molecule `CCCC[C@H](O[C@@H](Cc1ccccc1)C(=O)N1CCC(OCOC)CC1)C(=O)N[C@@H](CC1CCCCC1)[C@@H](O)C[C@H](C(=O)NCCCn1ccnc1)C(C)C` registered a logD of 4.

On to `CCCC[C@H](O[C@@H](Cc1ccccc1)C(=O)N1CCC(OCOC)CC1)C(=O)N[C@@H](CC1CCCCC1)[C@@H](O)[C@@H](O)CC(C)C`, for which the logD turned out to be 4.8.

System in a further data set: not listed separately
The data set is described as follows: (§1) Average peak plasma drug concentration after id dose of 10 mg/kg in ferrets(Plasma samples collected from portal blood). The settings on record: ferret, plasma (from portal blood).
Molecule `CCCC[C@H](O[C@@H](Cc1ccccc1)C(=O)N1CCC(OCOC)CC1)C(=O)N[C@@H](CC1CCCCC1)[C@@H](O)C[C@H](NC(=O)OCCN(C)C)C(C)C` showed a Cmax of 1540 ng/mL.

The target in a further data set is T1, Renin (Homo sapiens, UniProt P00797).
T1 sequence (P00797 whole entry): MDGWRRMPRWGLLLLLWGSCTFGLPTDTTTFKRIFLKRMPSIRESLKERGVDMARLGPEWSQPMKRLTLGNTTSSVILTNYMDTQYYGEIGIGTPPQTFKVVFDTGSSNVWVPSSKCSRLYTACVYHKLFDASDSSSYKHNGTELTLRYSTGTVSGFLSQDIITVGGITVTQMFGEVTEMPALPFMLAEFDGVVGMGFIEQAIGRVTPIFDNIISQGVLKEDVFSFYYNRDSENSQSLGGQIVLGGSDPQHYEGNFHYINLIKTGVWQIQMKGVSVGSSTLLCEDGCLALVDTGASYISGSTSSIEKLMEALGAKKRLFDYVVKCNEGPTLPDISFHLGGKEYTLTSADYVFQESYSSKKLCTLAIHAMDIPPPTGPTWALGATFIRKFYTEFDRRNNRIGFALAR
In kind it is cell-free, Plasma.
Conditions: not given
In turn, `CCCC[C@H](O[C@@H](Cc1ccccc1)C(=O)N1CCC(OCOC)CC1)C(=O)N[C@@H](CC1CCCCC1)[C@@H](O)C[C@H](NC(=O)OCCN(C)C)C(C)C` showed a pIC50 of 8.08.

For `CCCC[C@H](O[C@@H](Cc1ccccc1)C(=O)N1CCC(OCOC)CC1)C(=O)N[C@@H](CC1CCCCC1)[C@@H](O)C[C@H](C(=O)NCCCn1ccnc1)C(C)C`, the pIC50 is 8.52.

System in a further data set: not listed separately
Put plainly: Average peak plasma drug concentration after iv dose of 0.3 mg/kg in ferrets. The settings on record: ferret, plasma.
Molecule `CCCC[C@H](O[C@@H](Cc1ccccc1)C(=O)N1CCC(OCOC)CC1)C(=O)N[C@@H](CC1CCCCC1)[C@@H](O)C[C@H](NC(=O)OCCN(C)C)C(C)C` returned a Cmax of 1010 ng/mL.

The molecule `CCCC[C@H](O[C@@H](Cc1ccccc1)C(=O)N1CCC(OCOC)CC1)C(=O)N[C@@H](CC1CCCCC1)[C@@H](O)C[C@H](C(=O)NCCCn1ccnc1)C(C)C` showed a Cmax of 3390 ng/mL.

System in a further data set: not listed separately
The data set is described as follows: Partition coefficient (logD6.5). The settings on record: octanol/water, pH 6.5.
Turning to `CCCCNC(=O)[C@@H](C[C@H](O)[C@H](CC1CCCCC1)NC(=O)[C@H](CCCC)O[C@@H](Cc1ccccc1)C(=O)N1CCC(OCOC)CC1)C(C)C`, the logD stood at 4.7.

The molecule `CCCC[C@H](O[C@@H](Cc1ccccc1)C(=O)N1CCC(OCOC)CC1)C(=O)N[C@@H](CC1CCCCC1)[C@@H](O)C[C@H](NC(=O)OCCN(C)C)C(C)C` showed a logD of 3.6.

`CCCC[C@H](O[C@@H](Cc1ccccc1)C(=O)N1CCC(OCOC)CC1)C(=O)N[C@@H](CC1CCCCC1)[C@@H](O)C[C@H](C(=O)NCCCn1ccnc1)C(C)C` yielded a logD of 4.

Molecule `CCCC[C@H](O[C@@H](Cc1ccccc1)C(=O)N1CCC(OCOC)CC1)C(=O)N[C@@H](CC1CCCCC1)[C@@H](O)[C@@H](O)CC(C)C` yielded a logD of 4.8.

System in a further data set: not listed separately
The description is as §1. In kind it is ADME, organism-based, Mustela putorius furo. Details: dose 10 mg/kg, route intraduodenal. The settings on record: ferret, read-out: Average peak Concn. In short, it runs like this:
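Fasted male Fitch ferrets (0.4–1.2 kg) under Inactin anesthesia (100–120 mg/kg ip), catheterized in carotid artery, jugular vein, portal vein and trachea. Single 10 mg/kg intraduodenal dose of HCl salt solution. 6 portal and 7 arterial samples taken over 180 min. Plasma drug measured by renin-inhibition bioassay with serial dilution and acetonitrile precipitation. AUC by trapezoidal integration; peak is the mean of each animal's maximum.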
On to `CCCC[C@H](O[C@@H](Cc1ccccc1)C(=O)N1CCC(OCOC)CC1)C(=O)N[C@@H](CC1CCCCC1)[C@@H](O)C[C@H](C(=O)NCCCn1ccnc1)C(C)C`, for which the Cmax is 2420 ng/mL.

The subject of a further data set is Mustela putorius furo. The data set is described as follows: Average area under curve value dosed at 10 mg/kg, id in ferrets. The conditions noted are these: ferret, in vivo, other.
In the case of `CCCC[C@H](O[C@@H](Cc1ccccc1)C(=O)N1CCC(OCOC)CC1)C(=O)N[C@@H](CC1CCCCC1)[C@@H](O)C[C@H](NC(=O)OCCN(C)C)C(C)C`, the Average AUC turned out to be 2780 ng·h/mL.

On to `CCCC[C@H](O[C@@H](Cc1ccccc1)C(=O)N1CCC(OCOC)CC1)C(=O)N[C@@H](CC1CCCCC1)[C@@H](O)C[C@H](C(=O)NCCCn1ccnc1)C(C)C`, for which the Average AUC amounted to 3380 ng·h/mL.

System in the next data set: not listed separately
Put plainly: Bioavailability in ferret. The conditions noted are these: in vivo.
`CCCC[C@H](O[C@@H](Cc1ccccc1)C(=O)N1CCC(OCOC)CC1)C(=O)N[C@@H](CC1CCCCC1)[C@@H](O)C[C@H](NC(=O)OCCN(C)C)C(C)C` displayed a bioavailability of 36%.

For the molecule `CCCC[C@H](O[C@@H](Cc1ccccc1)C(=O)N1CCC(OCOC)CC1)C(=O)N[C@@H](CC1CCCCC1)[C@@H](O)C[C@H](C(=O)NCCCn1ccnc1)C(C)C`, the bioavailability is 25%.

System in the next data set: not listed separately
The data set is described as follows: Average peak plasma drug concentration after id dose of 10 mg/kg in ferrets(Plasma samples collected from arterial blood). The conditions noted are these: ferret, plasma (from arterial blood).
In turn, `CCCC[C@H](O[C@@H](Cc1ccccc1)C(=O)N1CCC(OCOC)CC1)C(=O)N[C@@H](CC1CCCCC1)[C@@H](O)C[C@H](NC(=O)OCCN(C)C)C(C)C` had a Cmax of 1190 ng/mL.

As for `CCCC[C@H](O[C@@H](Cc1ccccc1)C(=O)N1CCC(OCOC)CC1)C(=O)N[C@@H](CC1CCCCC1)[C@@H](O)C[C@H](C(=O)NCCCn1ccnc1)C(C)C`, the Cmax was found to be 2790 ng/mL.

A further data set concerns Mustela putorius furo. Put plainly: Average area under curve value dosed at 0.3 mg/kg, iv in ferrets. The settings on record: ferret, in vivo.
`CCCC[C@H](O[C@@H](Cc1ccccc1)C(=O)N1CCC(OCOC)CC1)C(=O)N[C@@H](CC1CCCCC1)[C@@H](O)C[C@H](NC(=O)OCCN(C)C)C(C)C` registered an Average AUC of 232 ng·h/mL.

Consider `CCCC[C@H](O[C@@H](Cc1ccccc1)C(=O)N1CCC(OCOC)CC1)C(=O)N[C@@H](CC1CCCCC1)[C@@H](O)C[C@H](C(=O)NCCCn1ccnc1)C(C)C`, for which the Average AUC came out at 410 ng·h/mL.
